NR2E3 ag-1: activates human NR2E3 receptor. CHO-S Gal4-NCOR/VP16-NR2E3 two-hybrid, luciferase. inhibition of corepressor binding, % at 3.98 µM. actives 0.35% (n = 360,000);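 active = inhibition above the mean of all tested compounds plus 3 SD, cut at about 70% in these data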;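 also: 0% = DMSO with NR2E3 transfected cells and 100% = cells lacking NR2E3 construct; higher means lower luciferase signal from less NR2E3 corepressor binding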
JMJD2C inh: inhibitors of human GASC-1 (JMJD2C) demethylase | GST-JMJD2C(1-420) H3K9me3 demethylation, DELFIA europium | inhibition, % at 2.35 µM | actives 0.069% (n = 330,000) | AID 2099;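 active = more than half of a compound's replicate wells show inhibition beyond 50%, single wells judged on their own value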;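 also: signal counts dimethyl H3K9 product captured on neutravidin plate; 0% = median of DMSO wells and 100% = 0.3 times that DMSO median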
ADAM10 inh: ADAM10 inhibition, QFRET primary screen; recombinant ADAM10, EDANS/DABCYL FRET peptide cleavage, 3 h; inhibition, % at 7 µM; actives 0.62% (n = 370,000);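 active = inhibition above a per-campaign cutoff equal to the mean of compounds falling between control-based bounds plus 3 SD, cut at about 20% in these data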;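 also: 0% = DMSO wells while the 100% control is not disclosed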
Target sequence (O14672 214-748 limits assumed): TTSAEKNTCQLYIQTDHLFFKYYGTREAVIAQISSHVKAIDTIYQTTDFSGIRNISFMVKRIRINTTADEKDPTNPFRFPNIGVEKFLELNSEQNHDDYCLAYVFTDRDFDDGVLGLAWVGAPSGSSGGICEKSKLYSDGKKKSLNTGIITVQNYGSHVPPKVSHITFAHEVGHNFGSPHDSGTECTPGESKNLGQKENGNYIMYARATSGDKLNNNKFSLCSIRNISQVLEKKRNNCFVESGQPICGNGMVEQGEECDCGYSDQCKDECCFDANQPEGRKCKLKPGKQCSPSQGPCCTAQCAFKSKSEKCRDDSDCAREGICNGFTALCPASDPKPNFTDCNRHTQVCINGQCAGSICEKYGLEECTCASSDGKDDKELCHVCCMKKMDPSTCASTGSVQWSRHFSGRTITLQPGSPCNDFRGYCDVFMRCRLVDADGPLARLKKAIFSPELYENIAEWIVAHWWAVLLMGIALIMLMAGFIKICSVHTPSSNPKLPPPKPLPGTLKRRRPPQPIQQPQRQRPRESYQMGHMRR
KLK7 zymogen act: activates the human kallikrein-7 zymogen; P49862; purified proKLK7, EDANS-DABCYL substrate fluorescence; 100% is mature enzyme control, 0% vehicle; activation, % at 7 µM; actives 0.9% (n = 370,000);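 active = activation above the mean of all tested compounds plus 3 SD, computed per campaign excluding outliers beyond control limits, cut at about 13% in these data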
NR2E3 ag-2: NR2E3 (human) agonism | inhibition of corepressor binding, % at 4.78 µM | AID 2300 | actives 0.12% (n = 320,000) | GST-NR2E3/biotin-RetCOR TR-FRET, 1536-well;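 active = percent inhibition above the cutoff of mean plus 3 SD of all tested compounds, set per screening campaign, cut at about 20% in these data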;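 also: 0% = DMSO wells and 100% = biotin wells as full block of FRET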
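Assay system: NR2E3–RetCOR corepressor complex. Quantity: 1.35 nM GST-NR2E3. Buffer or medium: pH 7.5 Tris-based buffer. Reagent: biotinylated RetCOR corepressor at 7 nM final. Schedule: 5 h at 4 °C. Detection: TR-FRET, emission read at 617 and 671 nm. Replicates: one well per compound, singlicate testing.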
ADAM17 inh: inhibits human ADAM17; AID 720648; recombinant ADAM17, EDANS/DABCYL FRET peptide cleavage; actives 0.83% (n = 370,000); P78536; inhibition, % at 6.95 µM;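 active = inhibition above the mean of compounds lying between control limits plus 3 SD, set per campaign, cut at about 8.5% in these data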;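 also: 0% = DMSO-only wells as the low control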
ADAM10 ctr: counter-screen for ADAM17 exosite inhibitors: inhibitors of human ADAM10; inhibition, % at 6.95 µM; recombinant ADAM10, EDANS/DABCYL FRET peptide cleavage, 3 h; shares compounds with ADAM17 inh; actives 47% (n = 2,900);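 active = mean inhibition over the triplicate runs exceeds the activity threshold set in the earlier primary screen, cut at about 20% in these data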;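 also: 0% = DMSO wells and 100% = marimastat wells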
ADAM17 confirm: human ADAM17 inhibition, confirmation; shares compounds with ADAM17 inh; recombinant ADAM17, EDANS/DABCYL QFRET peptide cleavage; inhibition, % at 6.95 µM; actives 65% (n = 2,900);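 active = mean inhibition across replicates above the hit cutoff set in the primary screen, cut at about 8.5% in these data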;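 also: 0% = DMSO wells and 100% = marimastat wells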
* = called active by the depositor; i = inactive; / = no result shown. A selection: hits, their analogues and other compounds. The true share with any hit is near 2.5%.

SMILES	NR2E3 ag-1	JMJD2C inh	ADAM10 inh	KLK7 zymogen act	NR2E3 ag-2	ADAM17 inh	ADAM10 ctr	ADAM17 confirm
Cc1cccc(C(C#N)c2nc3ccccc3nc2C(F)(F)F)c1 (stereo not drawn)	-15	0	18	0	-1	8.7*	10	4
CCCc1cc(-c2[nH]ncc2-c2ccc3c(c2)OCCCO3)c(O)cc1OC	/	/	18	0	/	10*	28*	13*
CCOC(=O)CCSc1nc2c(c(C(F)(F)F)c1C#N)CCC2	-7	3	-61	-1	1	-17	/	/
CNS(=O)(=O)c1ccc(C(=O)NCC(=O)NCCC(c2ccccc2)c2ccccc2)cc1	4	1	3	0	-2	9.7*	6	2
Cc1ccc(NC(=O)c2cc(-c3ccco3)on2)cc1C	-130	-15	-49	2	5	-18	/	/
Cc1cc(C)c(NC(=O)COC(=O)c2cc([N+](=O)[O-])ccc2N2CCOCC2)c(C)c1	-14	-3	-5	0	0	-2	/	/
COC(=O)c1cccc(N(C(=O)CNC(=O)c2ccco2)C(C(=O)NC2CCCC2)c2ccco2)c1 (stereo not drawn)	-12	46	3	0	0	8.8*	-3	2
CCN1CCSc2ccc(C(=O)NCc3ccccc3Br)cc21	-23	-12	i	-25	6	-383	/	/
Nc1nnnn1/N=C/C=C/c1ccccc1	-40	8	4	1	-1	-4	/	/
CC(C)(C)OC(=O)N(Cc1ccccc1)Cc1ccccc1OCc1ccc(NC(=O)C2CCC2)cc1	-36	/	8	0	/	13*	13	11*
Nc1nc(-c2cc3ccccc3o2)cs1	-71	10	-8	0	2	-5	/	/
COc1ccc(/C(O)=C2/C(=O)C(=O)N(CC3CCCO3)C2c2cccc(O)c2)cc1 (stereo not drawn)	-20	-1	4	5	5	8.8*	7	6
CC(=O)OCC(=O)Nc1ccc(N=Nc2ccccc2)cc1	-151	0	11	-1	1	5	/	/
C/C(=N\NC(=O)OC(C)(C)C)c1ccccc1Br	-58	28	4	0	-1	1	/	/
O=C(CCc1ccccc1)N[C@H]1[C@H](OC(=O)c2ccc3ccccc3n2)CCC[C@@]12C(=O)N(Cc1ccccc1)c1ccccc12	/	/	11	0	/	5	/	/
O=C(CCNC(=O)c1ccc(Cl)cc1)NCCC1=CCCCC1	-74	12	4	1	2	8.7*	14	9.2*
Cc1ccccc1-c1nc(S(=O)(=O)c2ccc(Br)cc2)c(NCc2cccnc2)o1	7	-12	19	-4	0	9.9*	16	25*
CCCCCCCCN1[C@@H](CC(=O)O)c2cc(C(F)(F)F)ccc2S1(=O)=O	29	0	-1	-1	2	-2	/	/
COc1cc(C(=O)NCCSc2ccc(F)cc2)cc(OC)c1OC	2	2	-5	0	-1	-1	/	/
O=C(NCc1ccccc1)C1(C(=O)C2CC2)CC(c2ccccc2C(F)(F)F)=NO1 (stereo not drawn)	/	/	4	0	/	2	/	/
Cc1ccc(S(=O)(=O)N(C(=O)c2ccncc2)c2ccc(OC(=O)c3ccncc3)c3ccccc23)cc1	-18	14	2	1	1	8.9*	37*	19*
CC(C)Nc1nc(Cl)nc(NNC(=O)C(C)Oc2ccccc2)n1 (stereo not drawn)	-34	-20	5	0	4	9.0*	-2	-2
O=C(c1ccc([N+](=O)[O-])o1)N1CCN(c2nc3c(Cl)cccc3s2)CC1	-18	8	-10	0	2	0	/	/
Cc1ccc(N2C(=O)c3cccc4cccc(c34)C2=O)cc1	3	8	-1	-1	3	-1	/	/
COC(=O)[C@H](Cc1ccccc1)NC(=O)[C@H]1O[C@@H](n2cnc3c(=O)[nH]c(N)nc32)[C@H](O)[C@@H]1O	/	/	-14	0	/	-2	/	/
SMILES	NR2E3 ag-1	JMJD2C inh	ADAM10 inh	KLK7 zymogen act	NR2E3 ag-2	ADAM17 inh	ADAM10 ctr	ADAM17 confirm
O=C(/C=C/c1ccc2c(c1)OCO2)c1ccc(O)cc1O	-63	/	1	-1	/	9.3*	7	6
CCCNC(=O)c1c(N)n(-c2cccc(OC)c2)c2nc3ccccc3nc12	-6	-3	-473	-40	-3	-154	/	/
Nc1n[nH]c(CO)n1	-28	-7	4	0	/	-3	/	/
Cc1ccc([C@H]2N[C@]3(CCCN(CC4CCCCC4)C3=O)[C@H]3C(=O)N(C)C(=O)[C@@H]23)cc1	-8	/	-11	-1	/	-1	/	/
O=C(Nc1nc2ccccc2s1)c1ccc(OCC2CCCO2)cc1 (stereo not drawn)	-191	-8	-8	-2	0	-4	/	/
O=S(=O)(c1ccccc1)N1CCC(n2cnc3ccccc32)CC1	-36	-3	15	0	3	9.7*	-3	-1
COc1ccc(/C=C/C(=O)NCCc2ccc(OC)c(OC)c2)cc1	-3	-21	2	0	-4	-3	/	/
CC(=O)N1CCN(S(=O)(=O)c2cccc(C(=O)NCCc3ccc(Cl)cc3)c2)CC1	-19	-8	0	0	3	1	/	/
COc1cccc(N=C2SC(C(=O)Nc3ccc(F)cc3)CC(=O)N2C)c1 (stereo not drawn)	-8	-7	7	0	4	10*	25*	11*
COc1cc(C=C(c2nc3ccccc3s2)c2nc3ccccc3s2)ccc1O	26	2	18	0	-5	9.6*	20*	14*
CC[C@@]1(C(=O)OC)N[C@H](CN(C)S(=O)(=O)c2ccc(-c3ccccc3)cc2)[C@@H]2C(=O)N(C)C(=O)[C@@H]21	-43	-8	7	0	/	13*	12	6
C[C@H]1CN([C@@H](C)CO)C(=O)c2cc(NC(=O)C3CCCCC3)ccc2O[C@H]1CN(C)Cc1ccc(-c2ccccc2)cc1	17	-33	16	0	/	11*	32*	18*
Oc1ccc(C[C@H]2CNC(=S)N2CC2CCCN2C[C@H](Cc2ccccc2)N2C[C@H](Cc3ccc(O)cc3)N(CCc3ccccc3)C2=S)cc1 (stereo partly drawn)	-53	/	19	0	/	10*	44*	22*

Compound activity deposited in PubChem BioAssay by several laboratories.
